Reference: ChEMBL document CHEMBL4513216, “Probing the Open Global Health Chemical Diversity Library for Multistage-Active Starting Points for Next-Generation Antimalarials” (ACS Infect Dis, 2020)

Assay: Toxicity liver stage against HepG2, at 10uM
Type: cell-based
Set-up: test concentration 10 uM, cell line HepG2-A16-CD81EGFP
Conditions: human, HepG2-A16-CD81EGFP cells; read-out: INHIBITION
Procedure, shortened: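 Uninfected HepG2-A16-CD81EGFP cells, 3 × 10^3 per well, 1536-well, plated on prespotted compound at 10 μM final, parasite-free screening media added to match infected plates; puromycin 10 μM positive, DMSO 0.5% negative; run in parallel with 48 h PbLuc assay at 37 °C, 5% CO2; viability by CellTiter-Glo luminescence, normalized to controls.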

| Structure (SMILES) | cytotoxicity at 10 µM |
| --- | --- |
| Cc1ccc2nc3n(c2c1)[C@@H](CNCc1nccs1)COC3 | -4.31% |
| COCCNC(=O)N1CCN(C(=O)c2nsc3ccc(C)cc23)CC1 | 7% |
| CCOCCNC(=O)c1cccnc1N1CCCC1c1ccccn1 (stereo unspecified) | 4.65% |
| O=C(Nc1ccccn1)c1csc(NC2CCCC2)n1 | 9.09% |
| O=C(C1CC(=O)N(c2n[nH]c3cc(Br)ccc23)C1)N1CCOCC1 (stereo unspecified) | -3.27% |
| O=c1n(Cc2cccc(F)c2)nc2ncccn12 | -7.9% |
| Cn1cnc2c1C(C(=O)N1CCOCC1)N(C(=O)c1ccccc1)CC2 (stereo unspecified) | -0.388% |
| Cc1cccc(S(=O)(=O)N2C[C@@H]3OCCN(C(C)C)[C@@H]3C2)c1 | 7.64% |
| O=C(Nc1ccccc1)C1=NOC2(CCCN(C(=O)C3CCCC3)C2)C1 (stereo unspecified) | 4.88% |
| CC(C)(C)CC(=O)N1CCCC2(CC(C(=O)Nc3ccccc3)=NO2)C1 (stereo unspecified) | -6.63% |
| O=C(O)c1ccc2c(c1)C1(CCCCC1)CN2C(=O)c1ccnnc1 | 3.59% |
| Cn1nccc1C(=O)N1CCCC2(CCN(c3ccsc3)C2=O)C1 (stereo unspecified) | -121% |
| Cc1nccc([C@@H]2C[C@@H]3CCN(Cc4cccs4)C[C@H]3O2)n1 | -143% |
| O=C1CC(c2cccs2)Cc2[nH]c(=O)ccc21 (stereo unspecified) | 0.185% |
| O=C(NCc1ccco1)N1CCCCC1c1nc(-c2ccncc2)no1 (stereo unspecified) | -7.92% |
| CC(C)CNC(=O)CSC1CCc2ccccc2NC1=O (stereo unspecified) | -2.38% |
| CC(C)c1cc2c(O)nc(CSCC(=O)O)nc2s1 | -4.61% |
| COCC1c2nnn(CC3CC3)c2CCN1C(=O)c1cccc(F)c1 (stereo unspecified) | -8.31% |
| FC(F)(F)c1cc(N2CCc3ncnc(NC4CC4)c3CC2)ncn1 | 1.79% |
| CCOC(=O)c1sc(NC(=O)COC)c(C#N)c1C | 7.61% |
| N#Cc1c(N2CCOCC2)nsc1-c1cccnc1 | 17% |
| Cc1cc(C(=O)NCc2c(C)nn(C)c2C)nc(N2CCCC2)n1 | 7.05% |
| O=C(Cn1cc(I)cn1)N1CCCC1 | -0.653% |

| Structure (SMILES) | cytotoxicity at 10 µM |
| --- | --- |
| Cc1cc(NC2CC3(CCN(Cc4csc(C)n4)C3)C2)ncn1 (stereo unspecified) | -2.34% |
| Cc1cc(-c2ccc(=O)n(C3CCN(C(=O)C4CCC4)CC3)n2)c(C)o1 | 4.22% |
| COCCNc1cccc(C2CCCN2)n1 (stereo unspecified) | -25.9% |
| Cn1nccc1C(=O)N1CCCC1c1[nH]ncc1C(N)=O (stereo unspecified) | -15.2% |
| O=C(CCn1ccnc1)N1C[C@@H](O)[C@H](Oc2cccc(F)c2)C1 | -21.6% |
| O=C(C1CCCC1)N1CCC(c2ncc3c(n2)CCNC3)C1 (stereo unspecified) | -15.3% |
| Cc1ccc2c(c1)C(=O)NCC1(CCN(C(=O)c3cnccn3)CC1)O2 | -15.8% |
| Cc1cnn(CC2CCN(CC(O)c3ccccc3F)CC2)c1 (stereo unspecified) | -5.18% |
| Cc1ccc(CN(Cc2cc(=O)n3cccc(C)c3n2)C(C)C)o1 | 7.65% |
| Cc1nc(C(NC(=O)c2cc(C(C)C)[nH]n2)c2ccccc2)n[nH]1 (stereo unspecified) | 11.6% |
| CCC(=O)Nc1nnc2n(Cc3cccc(OC)c3)[nH]c(C)c1-2 | -9.24% |
| O=C(CCC1CCCC1)N1CCC(O)(C(F)(F)F)C1 (stereo unspecified) | -0.0394% |
| COc1cc(F)cc(CNC(=O)Nc2ccn(CC(F)F)n2)c1 | -2.21% |
| CCOC(=O)CCNC(=O)c1cccc2ccc(C)nc12 | -5.15% |
| NC(=O)CN(Cc1ncc(-c2ccccc2)o1)C1CCCC1 | -4.3% |
| CC1CCN(CCCNC(=O)C2CCCCC2)CC1 | -2.63% |
| CC(C)(C(=O)NCCC(=O)O)c1cccc(Br)c1 | 7.01% |
| Cc1cnn(CCC(=O)N(CC2CN(C)CCO2)c2nccs2)c1 (stereo unspecified) | -5.82% |
| C[S+]([O-])c1nncn1CC(=O)c1cccc(Br)c1 (stereo unspecified) | 1.08% |
| O=C(Nc1cccc(N2CCN(CC3CC3)CC2)c1)N1CCCC1 | 0.441% |
| O=C(NS(=O)(=O)c1cc(Cl)ccc1Cl)c1cccc2c1OCCO2 | 10.3% |
| CCCc1nc(C)c(C(=O)NC2CCN(CC(N)=O)CC2)s1 | -6.3% |
| OC1(CNc2cc(C(F)(F)F)nc3ccccc23)CCOCC1 | -11.3% |

| Structure (SMILES) | cytotoxicity at 10 µM |
| --- | --- |
| COc1ccccc1C(NC(=O)NC1CC1)c1noc(C)n1 (stereo unspecified) | -4.12% |
| CN(C(=O)C1(C#N)CCCCC1)c1nccs1 | 0.658% |
| Cc1cc(CNC(=O)NCc2cccs2)ccc1S(C)(=O)=O | -6.97% |
| Cc1nccc(CNS(=O)(=O)N2CCCC2c2ccc(C)o2)n1 (stereo unspecified) | -5.88% |
| CN(C(=O)NCCCNc1ccccn1)C1CCS(=O)(=O)C1 (stereo unspecified) | 4.67% |
| Cc1ccoc1C(=O)N(CCN(C)C)Cc1ccccn1 | -5.47% |
| CN(C)C(=O)Cc1ccccc1NCc1cc(C#N)ccc1F | 48.1% |
| CC(C)NC(=O)CS(=O)(=O)c1cc2c(cc1Cl)OCCO2 | -2.46% |
| CCCC(=O)N(C)c1cc(C#N)c2ccccc2n1 | -7.55% |
| O=C(CNC(=O)c1cnc2ccccc2c1O)NCCn1ccnc1 | -3.02% |
| Cn1ncc2c1CCCC2NCc1ccc(OCc2cccnc2)cc1 (stereo unspecified) | 4.13% |
| CCN(C)CC1CCN(C(=O)Nc2ccc(-c3csnn3)cc2)C1 (stereo unspecified) | -2.15% |
| CN(CCCc1cc(-c2ccc(F)cc2)n(C)n1)CC(=O)NC(N)=O | 1.04% |
| CCOC1CCN(C(=O)c2c(Cl)c3ccccc3n2C)CC1 | 6.56% |
| O=C(NCCCn1nc2ccccn2c1=O)NC1CCC(O)CC1 (stereo unspecified) | -12.8% |
| CCN(CC)C(CNC(=O)c1ccc(S(C)(=O)=O)cc1)c1ccco1 (stereo unspecified) | -0.00646% |
| CC(=O)N(C)Cc1ncn2c1CN(C(=O)CC1CC1)CCC2 | -110% |
| CN(C)c1ccnc(-c2ccnc3c2ccn3C)n1 | 20.2% |
| CCn1c(N)nc2cc(C(=O)N3CCN(CC(F)(F)F)CC3)cnc21 | -2.03% |
| O=C(c1ccc(C2CCCN2C(=O)c2ccc[nH]2)s1)N1CCSCC1 (stereo unspecified) | 3.59% |
| Cc1cc(C(=O)N2CCc3c(nc(-c4ccncc4)[nH]c3=O)C2)no1 | -1.28% |
| CC(C)N1CCCC(C(=O)NCCc2csc(-c3ccncc3)n2)C1 (stereo unspecified) | -17.4% |
| CCN(CCn1cccn1)Cc1nc(-c2ccoc2)oc1C | -5.48% |

| Structure (SMILES) | cytotoxicity at 10 µM |
| --- | --- |
| Cc1cc(C2CCCN2Cc2cccc(C(=O)Nc3nccs3)c2)no1 (stereo unspecified) | -4.12% |
| CN1CSC[C@H]1C(=O)N1CCN(Cc2cccc(Cl)c2)CC1 | -4.28% |
| CN(Cc1ncc[nH]1)CC1CCOc2ccccc2C1 (stereo unspecified) | -1.93% |
| Cc1cc(C2CCC2)nc(N2CCC3(CCNC(=O)CC3)CC2)n1 | -10.1% |
| CCn1ncnc1C1CC(=O)NCc2nc(N3CCCC3)sc21 (stereo unspecified) | -2.4% |
| CC(=O)Nc1ccc(-c2cn(CCn3c(C)cc(C)nc3=O)nn2)cc1 | 5.03% |
| O=C(NCCc1nc(C2CC2)no1)[C@H]1CNC[C@H](C(=O)N2CCCC2)C1 | -107% |
| Cn1nccc1CCNC(=O)[C@H]1CNC[C@H](C(=O)N2CCCC2)C1 | -133% |
| CCN(CC)S(=O)(=O)N1CCCC(c2cccc(C(=O)O)c2)C1 (stereo unspecified) | -10% |
| CN(Cc1ccco1)C(=O)C1CSCN1C(=O)c1cccs1 (stereo unspecified) | -7.81% |
| c1ccc(Cc2nnc(CN3CCc4cncnc4C3)o2)cc1 | -4.48% |
| NC(=O)NCC1CCCCN1Cc1nc(-c2ccco2)no1 (stereo unspecified) | -6.06% |
| Cc1ccc(-c2noc(CN3CCn4c(nnc4C4CC4)C3)n2)cc1 | -9.04% |
| CN(Cc1noc(C2CC2)n1)C1CCN(Cc2cccc(F)c2F)C1 (stereo unspecified) | -13% |
| CCc1ncncc1C(=O)N1CCCC(n2nc(C)nc2C)C1 (stereo unspecified) | -6.54% |
| CN(C)C1CCN(C(=O)Cc2csc(-c3ncccn3)n2)CC1 | -0.279% |
| CC(C)N(C(=O)CN(C)C1CCc2ccccc21)C(C)C (stereo unspecified) | -9.3% |
| O=C(Cc1n[nH]c2ccccc12)N1CCCCC1Cn1cccn1 (stereo unspecified) | -14.8% |
| COc1ccc(C(=O)N2CCC(Nc3cccnn3)CC2)c(F)c1 | -8.96% |
| CCCc1nc(CNC(C)Cn2cccn2)cs1 (stereo unspecified) | -12.5% |
| Cc1noc(C(C)C)c1C(=O)NCCN1CCOCC1 | -8.73% |
| CC(=O)N1CCCN(C(=O)NCCOc2ccc3c(c2)OCO3)CC1 | -14.9% |
| CC(NC(=O)CCC1CCCCC1)c1nnc2n1CCC2 (stereo unspecified) | -27.1% |

| Structure (SMILES) | cytotoxicity at 10 µM |
| --- | --- |
| CN(C)c1ccc(C(=O)N2CCCN(Cc3cscn3)CC2)nn1 | -9.39% |
| Cc1nc(CN2CCOC(Cn3cccn3)C2)nc2ccccc12 (stereo unspecified) | -24.8% |
| Cc1csc(CNC(=O)N(C)Cc2ccc3c(c2)OCO3)n1 | -4.31% |
| CCc1nc(CN2CCCN(C(=O)c3cn[nH]c3C)CC2)cs1 | -2.97% |
| CC(C)c1cc(C(=O)NCCn2nc3ccccn3c2=O)n[nH]1 | -8.5% |
| Cc1nc(CN(C)C2CCCN(c3cccnn3)C2)no1 (stereo unspecified) | -7.1% |
| Cc1nc(-c2ccc(Cl)s2)sc1C(=O)NCCS(N)(=O)=O | -2.09% |
| Cc1nc(C2CCCN2C(=O)c2cc3c(s2)CCCC3)no1 (stereo unspecified) | -11.2% |
| CCOC(=O)N1CCC(C(=O)c2cc(F)ccc2F)CC1 | -8.11% |
| CN(Cc1cccnc1)[C@@H]1CN(C(=O)CC2CC2)[C@@H]2CCCO[C@H]12 | 7.86% |
| Cn1nc(CN2CCCC2)c2c1CN(C(=O)c1cccnc1)CC2 | -146% |
| CC(C)N(C)Cc1cnc2n1CCN(S(=O)(=O)c1ccccc1)C2 | -1.72% |
| CC(C)(C)c1n[nH]cc1CNC1CCC(C(F)(F)F)CC1 (stereo unspecified) | 4.25% |
| Fc1ccc(CN2CCO[C@H]3[C@H](OCC4CC4)CC[C@@H]32)cc1 | -5.34% |
| COCC(=O)N1CC[C@@H](OCC2CC2)[C@@H]1Cc1cccnc1 | -4.92% |
| O=C(Cc1ccccn1)N1C[C@H](OCc2cccnc2)[C@H]2COC[C@H]21 | 12.3% |
| CCOc1ncnc2c1CCN(C(=O)NCc1cccnc1)CC2 | -127% |
| O=C(Cc1cccs1)N1C[C@@H]2OCCN(CC3CCCC3)[C@@H]2C1 | -4.75% |
| O=C(c1cc(F)cc(Cl)c1)N1C[C@H]2CC[C@@H](C1)N(Cc1ccccc1)C2 | -128% |
